Measurements: ChEMBL document CHEMBL3243938, “Mercapto heterocyclic carboxylic acids, analogues of 3-mercaptopicolinic acid” (J Med Chem, 1977)
Activity calls are given as the source filed them. The calls are words filed in the database; no cut-off is given here.

How the values were obtained:
[1] = test system: Rattus norvegicus; assay: Hypoglycemic activity in 48-hrs fasted rat assessed as decrease in blood glucose level at 300 mg/kg, po measured up to 4 hrs after drug administration; format: functional, organism-based; parameters: dose 300 mg/kg
Summary of the method: (§1)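 Male rats of about 200 g were fasted 48 h. A zero-time tail-vein blood sample was taken on the morning of the test, then compound was given ip as a suspension in 0.9% saline or orally as a suspension in 0.5% tragacanth. Vehicle-only rats served as controls. Tail-vein blood was sampled at 1, 2 and 4 h for glucose.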

[2] = test system: Rattus norvegicus; assay: Hypoglycemic activity in 48-hrs fasted rat assessed as decrease in blood glucose level at 300 mg/kg, ip measured up to 4 hrs after drug administration; format: functional, organism-based; parameters: dose 300 mg/kg; summary of the method: as §1
[3] = test system: Rattus norvegicus; assay: Hypoglycemic activity in 48-hrs fasted rat assessed as decrease in blood glucose level at 200 mg/kg, po after 2 hrs; format: functional; summary of the method: as §1
[4] = test system: Rattus norvegicus; assay: Hypoglycemic activity in 48-hrs fasted rat assessed as decrease in blood glucose level at 200 mg/kg, po after 4 hrs; format: functional; summary of the method: as §1
[5] = test system: Rattus norvegicus; assay: Hypoglycemic activity in 48-hrs fasted rat assessed as decrease in blood glucose level at 200 mg/kg, po after 1 hr; format: functional; summary of the method: as §1
[6] = test system: Rattus norvegicus; assay: Hypoglycemic activity in 48-hrs fasted rat assessed as decrease in blood glucose level at 200 mg/kg, ip after 1 hr; format: functional; conditions: route intraperitoneal; summary of the method: as §1
[7] = test system: Rattus norvegicus; assay: Hypoglycemic activity in 48-hrs fasted rat assessed as decrease in blood glucose level at 200 mg/kg, ip after 2 hrs; format: functional; conditions: route intraperitoneal; summary of the method: as §1
[8] = test system: Rattus norvegicus; assay: Toxicity in 48-hrs fasted rat assessed as mortality at 200 mg/kg, ip after 4 hrs; format: organism-based; parameters: dose 200 mg/kg, route intraperitoneal; conditions: in vivo
Summary of the method: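 Male rats, about 200 g, fasted 48 h before dosing. Given ip as a suspension in 0.9% saline; vehicle-only group run as controls. Tail-vein blood taken at time zero and at 1, 2 and 4 h after dosing.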

Structure (SMILES) | Activity [1] | Activity [2] | also measured
O=C(O)c1ccc(S)c(C(=O)O)n1 | inactive | inactive | 
CCCCNC(=O)NS(=O)(=O)c1ccc(C)cc1 [TOLBUTAMIDE] |  |  | inhibition in vivo at 200 mg/kg [3]: 47%; inhibition in vivo at 200 mg/kg [4]: 48%; inhibition in vivo at 200 mg/kg [5]: 28%
O=C(O)c1[nH]c2ccccc2c1S |  |  | inhibition in vivo at 200 mg/kg [6]: 45%; inhibition in vivo at 200 mg/kg [7]: 51%; Activity [8]: Toxic
CS(=O)(=O)c1cccnc1C(=O)O | inactive | inactive | 
O=C(O)c1nc2ccccc2cc1S | inactive | inactive | 
O=C(O)c1nc(C(=O)O)c(S)cc1S | inactive | inactive | 
O=C(O)c1ncc2ccccc2c1S | inactive | inactive | 
O=C(O)c1nccnc1S | inactive | inactive | 
CCOC(=O)c1ncsc1S | inactive | inactive | 
O=C(O)c1ncc(S)cc1S | inactive | inactive | 
C[S+]([O-])c1cccnc1C(=O)O (centres undefined) | inactive | inactive | 
